GRK2 aptamer HTS = human GRK2 inhibition via aptamer displacement. P25098. bead flow cytometry, FAM-aptamer displacement from GRK2. inhibition of aptamer binding, % at 10 µM. 0.59% of 330,000 active;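 active = inhibition of aptamer binding above 40%, roughly 3 SD of noise, on plates passing a quality check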;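 also: median bead fluorescence of bound FAM aptamer so fluorescent compounds give negative values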
SR-BI HDL uptake = blocks mouse SR-BI lipid uptake from DiI-HDL; ldlA[mSR-BI] CHO cells, DiI-HDL uptake fluorescence, 3 h; inhibition, % at 12.5 µM; 0.96% of 320,000 active; AID 488896;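 active = mean replicate inhibition of at least 70% and a set share of replicates each scoring 70 or more; inconclusive = meets just one of the two criteria; inactive = fails both criteria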;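 also: 0% = median of neutral control wells and 100% = median of positive control wells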
Rin1 Abl inh = human Rin1-Abl interaction inhibition. TR-FRET Rin1/Abl binding, biochemical. P00519+Q13671. inhibition, % at 7.35 µM. AID 588664. 0.4% of 360,000 active; in the data active = inhibition above about 5%, passing the limit was not always enough
Target sequence (P00519 whole entry, looked up): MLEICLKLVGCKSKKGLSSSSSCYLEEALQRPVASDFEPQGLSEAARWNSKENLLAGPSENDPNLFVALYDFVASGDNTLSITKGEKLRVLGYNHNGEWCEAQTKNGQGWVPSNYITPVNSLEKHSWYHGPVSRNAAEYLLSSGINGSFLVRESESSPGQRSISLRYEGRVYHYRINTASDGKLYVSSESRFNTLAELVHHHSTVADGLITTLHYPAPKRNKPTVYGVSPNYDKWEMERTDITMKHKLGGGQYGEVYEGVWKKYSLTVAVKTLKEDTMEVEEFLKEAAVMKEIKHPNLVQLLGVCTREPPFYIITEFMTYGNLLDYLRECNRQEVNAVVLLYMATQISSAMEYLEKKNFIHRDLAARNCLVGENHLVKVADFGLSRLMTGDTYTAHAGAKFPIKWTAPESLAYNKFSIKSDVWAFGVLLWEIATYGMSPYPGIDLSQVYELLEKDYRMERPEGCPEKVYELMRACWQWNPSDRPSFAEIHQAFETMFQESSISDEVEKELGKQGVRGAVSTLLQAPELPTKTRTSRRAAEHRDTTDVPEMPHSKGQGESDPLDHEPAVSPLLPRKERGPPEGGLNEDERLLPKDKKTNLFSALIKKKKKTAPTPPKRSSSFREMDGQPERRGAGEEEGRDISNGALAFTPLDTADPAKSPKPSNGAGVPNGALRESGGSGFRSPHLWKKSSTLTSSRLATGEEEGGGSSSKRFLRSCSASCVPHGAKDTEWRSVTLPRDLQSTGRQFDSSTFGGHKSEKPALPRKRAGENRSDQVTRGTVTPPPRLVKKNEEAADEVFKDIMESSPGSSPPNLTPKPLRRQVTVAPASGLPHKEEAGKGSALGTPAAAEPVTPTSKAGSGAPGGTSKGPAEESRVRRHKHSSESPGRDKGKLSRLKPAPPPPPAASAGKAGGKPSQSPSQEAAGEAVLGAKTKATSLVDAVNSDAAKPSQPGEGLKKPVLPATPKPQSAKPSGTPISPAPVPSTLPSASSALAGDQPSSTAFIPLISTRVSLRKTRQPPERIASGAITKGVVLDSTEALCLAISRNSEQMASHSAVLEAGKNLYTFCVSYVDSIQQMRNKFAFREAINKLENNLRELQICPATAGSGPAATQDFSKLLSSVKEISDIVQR
Target sequence (Q13671 whole entry, looked up): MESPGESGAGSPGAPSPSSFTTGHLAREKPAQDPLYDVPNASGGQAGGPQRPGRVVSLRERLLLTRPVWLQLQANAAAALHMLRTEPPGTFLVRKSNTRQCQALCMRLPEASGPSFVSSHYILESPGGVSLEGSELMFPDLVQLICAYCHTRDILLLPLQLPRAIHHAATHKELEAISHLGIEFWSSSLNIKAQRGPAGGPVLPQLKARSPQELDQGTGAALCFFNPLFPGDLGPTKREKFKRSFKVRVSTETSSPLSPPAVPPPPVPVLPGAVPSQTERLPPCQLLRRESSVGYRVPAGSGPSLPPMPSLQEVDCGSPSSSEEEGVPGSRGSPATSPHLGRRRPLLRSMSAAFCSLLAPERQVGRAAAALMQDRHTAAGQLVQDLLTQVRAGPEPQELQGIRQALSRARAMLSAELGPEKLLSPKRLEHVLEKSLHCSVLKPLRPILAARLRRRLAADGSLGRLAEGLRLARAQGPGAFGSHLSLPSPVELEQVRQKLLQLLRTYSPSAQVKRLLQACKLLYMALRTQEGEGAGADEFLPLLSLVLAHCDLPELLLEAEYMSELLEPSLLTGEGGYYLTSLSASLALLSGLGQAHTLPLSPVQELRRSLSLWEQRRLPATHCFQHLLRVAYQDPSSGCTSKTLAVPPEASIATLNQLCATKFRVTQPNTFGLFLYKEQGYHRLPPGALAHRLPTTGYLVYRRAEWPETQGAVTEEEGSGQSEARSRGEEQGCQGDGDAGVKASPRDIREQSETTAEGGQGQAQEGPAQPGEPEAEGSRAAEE
SR-BI uptake up = activators of SR-BI mediated HDL lipid uptake. CHO ldlA[mSR-BI] cells, DiI-HDL uptake fluorescence, 3 h; 100 = double the neutral-control signal. activation, % at 12.5 µM. 0.096% of 320,000 active;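 active = mean replicate activation of at least 60% and every replicate at or above 60%; inconclusive = mean or all-replicate condition met, but not both; inactive = mean below 60% and not all replicates reaching 60%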;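 also: 0% = median plate neutral-control signal and 100% = twice that signal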
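Assay system: CHO ldlA[mSR-BI] cells, LDL receptor-null, SR-BI overexpressing; medium: Ham's F12 with 0.5% BSA, HEPES 25 mM, pH 7.4; also added: DiI-HDL 10 µg/mL; timing: 3 h uptake period with compound, 37 °C; signal: DiI fluorescence, bottom read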
DiI quench = quenches DiI-HDL fluorescence, an SR-BI assay artifact | 20% of 470 active | cell-free DiI-HDL fluorescence quenching, 30 min | AID 540326 | shares compounds with SR-BI HDL uptake | AC50, µM (top dose mostly 35 µM), inactives show top-dose activity change, negative = quenching;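 active = quenching, a falling signal, with AC50 below a set limit tied to the top valid dose, actives reach about 32 µM in these data; inconclusive = no clear call, values can overlap the other calls; inactive = rising signal, and the rest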
Active calls of the source: *; ? = inconclusive; / = no result given. Only some compounds are listed: those with a hit (about 1.9% of all), similar ones and a draw of the others.

SMILES | GRK2 aptamer HTS | SR-BI HDL uptake | Rin1 Abl inh | SR-BI uptake up | DiI quench
O=C(c1ccc(S(=O)(=O)NCc2ccco2)cc1)N1CCN(Cc2ccccc2F)CC1 | / | 68 | -1 | -68 | -5%
Cn1c(C(=O)N2CCC(C(=O)N3CCN(Cc4ccc5c(c4)OCO5)CC3)CC2)cc2sccc21 | 0 | 72* | 0 | -72 | -3%
O=C(NCC1CCCO1)c1ccc2c(c1)N(Cc1ccc(F)cc1Cl)C(=O)CS2 (stereo not drawn) | 2 | -2 | 1 | 2 | -2%
Cc1ccccc1C(=O)Nc1cc(NC(=O)c2ccccc2C)cc(C(=O)O)c1 | 2 | -11 | -2 | 11 | -3%
Cc1nc(NCc2cccnc2)c2c3c(sc2n1)CC(C)CC3 (stereo not drawn) | 0 | ? | 2 | -71 | -6%
O=C(NC1CCCCC1)C(c1ccc2ncccc2c1)N(Cc1ccco1)C(=O)c1ccc2c(c1)OCCO2 (stereo not drawn) | 1 | -14 | 1 | 14 | -2%
CCn1c(COc2c(C)cccc2C)nnc1SCC(=O)N1CCN(c2ccccc2)CC1 | 0 | 79* | 1 | -79 | -3%
CC(=O)Nc1ccc(C(=O)OCC(=O)N(c2ccccc2)C2CCCCC2)cc1 | 1 | 5 | 0 | -5 | /
O=C(CCNS(=O)(=O)c1ccc(Br)cc1)NC1CCCCC1 | 0 | -10 | -1 | 10 | /
COCCNC(=O)c1ccc(CS(=O)(=O)c2cccc(C(F)(F)F)c2)o1 | 36 | 75* | 2 | -75 | 9%
CCN(CC)C(=O)c1cccc(NC(=O)c2cc(C3CC3)nc3c2cnn3C(C)C)c1 | 0 | 78* | 4 | -78 | 6%
COC(=O)/C=C/c1ccc2c(c1)S(=O)(=O)N(c1cccc(OC)c1)[C@H]2CC(=O)OC | 0 | 87* | 0 | -87 | -5%
O=C(COc1cccnc1[N+](=O)[O-])N1CCc2ccccc21 | 0 | 2 | -1 | -2 | /
CN(C)c1nc(N(C)C)c2cnn(C)c2n1 | / | -75 | -1 | ? | /
CC(O)(c1cccc(F)c1)c1nc(-c2cc(F)cc(F)c2)cs1 (stereo not drawn) | / | / | 3 | / | /
CC1CCc2c(sc(Nc3nc4c(F)cccc4s3)c2C(N)=O)C1 (stereo not drawn) | 4 | 80* | -3 | -80 | 3.3µM*
CCOc1ccccc1COC(=O)c1cccc(-n2cnnn2)c1 | 0 | 72* | -1 | -72 | 1%
CC(=O)Nc1cc(NC(C)=O)cc(C(=O)OCC(=O)N(c2ccccc2)C2CCS(=O)(=O)C2)c1 (stereo not drawn) | 4 | -12 | 1 | 12 | -3%
O=C(Nc1ccccc1)C1=C(O)CC(c2ccoc2)CC1=Nc1ccccc1 (stereo not drawn) | 2 | ? | 4 | -72 | -10%
Cc1ccc(NS(=O)(=O)c2ccc(C)c(NC(=O)c3ccc(S(=O)(=O)N4CCCCCC4)cc3)c2)c(C)c1 | / | / | -2 | / | /
O=C(Nc1cccc(-c2csc(Nc3ccc(Cl)cc3)n2)c1)c1cccc(C(F)(F)F)c1 | 1 | 110* | 1 | -110 | 2.1µM*
COC(=O)c1cnc(Oc2ccc(NC(=O)NC(=O)c3c(OC)cccc3OC)cc2)cc1C(F)(F)F | 3 | ? | -1 | -71 | 1%
CC(C)C(=O)Nc1nc(-c2ccc3c(c2)CCN3C(=O)C2CC2)cs1 | 0 | 89* | -1 | -89 | -8%
CCC(C)NC(=O)Cn1cc(S(=O)(=O)N2CCN(c3ccccc3F)CC2)c2ccccc2c1=O (stereo not drawn) | 0 | 87* | 1 | -87 | 4%
Fc1ccc(-c2cc(-c3cccs3)cc(-c3ccccc3)n2)cc1 | 0 | 83* | -5 | -83 | 0%
SMILES | GRK2 aptamer HTS | SR-BI HDL uptake | Rin1 Abl inh | SR-BI uptake up | DiI quench
Cc1c(Cl)cccc1S(=O)(=O)N1CCC(C(=O)NNC(=O)C2CC2)CC1 | 2 | 45 | 5 | -45 | -1%
CC[C@]12c3[nH]c4cc(-c5ccco5)ccc4c3CCN1C(=O)[C@@H](CC(=O)NCc1ccc(OC)c(OC)c1)C[C@@H]2C(=O)N1CCN(C(=O)c2ccco2)CC1 | 16 | 75* | -4 | -75 | -13%
CCCNC(=O)C1(C)CCN(C(=O)COCc2ccccc2)C1 (stereo not drawn) | / | / | -1 | / | /
CC(C)C(C(=O)OCC(=O)c1ccc2c(c1)NC(=O)CO2)N1C(=O)c2ccccc2C1=O (stereo not drawn) | 0 | 23 | 0 | -23 | -1%
O=C(NC1CC1)c1ccc(CN(c2ccccc2)S(=O)(=O)c2ccccc2)cc1 | 2 | ? | 4 | -74 | 4%
CCC(=O)Nc1ccccc1-c1nnn(CC(=O)N2c3ccccc3CC2C)n1 (stereo not drawn) | 1 | 65 | 0 | -65 | 6%
O=C(c1ccc(S(=O)(=O)NCc2ccco2)cc1)N1CCN(Cc2ccccc2)CC1 | 2 | 65 | 3 | -65 | 0%
CN(Cc1ccc(OC(F)F)cc1)C(=O)c1ccccc1Sc1ccccc1C#N | 0 | 85* | -3 | -85 | -4%
CCn1nc(C)c(CN2CCc3c([nH]c4ccccc34)C2c2ccc(F)c(OC)c2)c1C (stereo not drawn) | 2 | 82* | -1 | -82 | -11%
CCCCOc1ccc(/C(O)=C(\C#N)c2nc3ccccc3[nH]2)cc1 | 3 | 12 | -2 | -12 | /
CN(Cc1cccs1)C(=O)c1ccc(Cl)c(S(=O)(=O)N2CCCCCC2)c1 | 3 | 6 | 0 | -6 | /
CCOc1ccc(CCNC(=O)Cn2ncn3nc(-c4ccc(OC)cc4)cc3c2=O)cc1 | 1 | 72* | 1 | -72 | -2%
CCCCn1cnc2c(SCc3ccc(Br)cc3)nc(N)nc21 | / | 22 | 3 | -22 | /
CNC(=O)c1ccc(Nc2nnc(-c3ccc(O)cc3)c3ccccc23)cc1 | 1 | 99* | -3 | -99 | 3%
Cc1ccc(N/C=C(\C#N)S(=O)(=O)c2ccccc2)cc1 | 2 | -11 | 2 | 11 | /
Cc1ccc(-c2cc3nc(-c4ccccc4)cc(N4CCC5(CC4)OCCO5)n3n2)cc1 | 3 | 42 | 1 | -42 | /
COc1ccc2c(c1)OC[C@H]1[C@H]2N2C(=O)c3cc(Cl)ccc3NC(=O)[C@@]2(C)[C@H]1c1ccccc1 | 5 | 72* | 2 | -72 | -6%
CN(c1ccccc1)S(=O)(=O)c1cccc(NC(=O)c2cccc(C#N)c2)c1 | 0 | 42 | 3 | -42 | /
Cc1cc(C)n(CC(=O)O)c(=O)c1[N+](=O)[O-] | 3 | -21 | 0 | 21 | /
COC(=O)c1ccc(C2c3[nH]c4ccccc4c3C[C@H]3C(=O)N(C4CCN(Cc5ccccc5)CC4)CC(=O)N23)cc1 (stereo partly drawn) | 0 | 32 | 0 | -32 | /
O=C(NCCn1cc(SCC(=O)N2CCOCC2)c2ccccc21)c1c(F)cccc1F | 0 | -13 | -4 | 13 | -3%
NC(=Nc1c([N+](=O)[O-])cnc2ccccc12)N1CCOCC1 | / | / | -4 | / | /

Assay outcomes deposited in PubChem BioAssay by several laboratories.
